One may read the MIC as the smallest concentration in the dilution series that meets the test's criterion for growth inhibition. As a reminder, the HC50 is the concentration giving 50% haemolysis. Broadly, the LD50 is the dose expected to kill half of the subjects tested.

This is an account of results in ChEMBL document CHEMBL3860103, “Antibacterial and Antibiofilm Activity of Cationic Small Molecules with Spatial Positioning of Hydrophobicity: An in Vitro and in Vivo Evaluation” (J Med Chem, 2016).

For data set [1], the system named is Staphylococcus aureus. Kind of data set: Antibacterial activity against Staphylococcus aureus incubated for 24 hrs. Format: functional. The essentials:
(§1)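 Broth microdilution: 6 h cultures diluted to ~10^5 CFU/mL in medium; compounds 2-fold serially diluted in water, mixed 1:3 with bacterial suspension. Incubated 24 h, 37 °C; OD600 read. MIC = concentration with OD similar to medium-only control. Triplicate wells, experiments repeated at least twice.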

In data set [2] the test system is Escherichia coli. The data set is described as follows: Antibacterial activity against Escherichia coli incubated for 24 hrs. The format is functional. A digest of the protocol: as §1
The test system of data set [3] is Staphylococcus aureus. Kind of data set: Antibacterial activity against methicillin-resistant Staphylococcus aureus incubated for 24 hrs. Format: functional. The essentials:
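MRSA (ATCC 33591) from a 6 h culture (~10^9 CFU/mL), diluted to ~10^5 CFU/mL in medium. Compounds in water, 2-fold serial dilutions, combined with the bacteria at 1:3 by volume and incubated 24 h at 37 °C. OD600 read. MIC is the lowest concentration whose OD matches the media-only control. Triplicate wells; experiments repeated at least twice.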

A short description of data set [4]: Induction of hemolysis in human RBC incubated for 1 hr. Format: cell-based, Erythrocyte. The settings on record: red blood cells. A digest of the protocol:
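Washed human RBCs from heparinized blood, 5 vol% in PBS, mixed 3:1 with serially diluted compounds; 1 h at 37 °C. Centrifuged; supernatant A540 read. Hemolysis % = (A−A0)/(Atotal−A0)×100, with water as 0% and 0.1 vol% Triton X-100 as full lysis.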

Data set [5] can be described thus: Selectivity index, ratio of HC50 for induction of hemolysis in human RBC to MIC for Staphylococcus aureus.
Data set [6] is described as follows: Selectivity index, ratio of HC50 for induction of hemolysis in human RBC to MIC for Escherichia coli.
Data set [7] in a line: Toxicity in HEK293 cells assessed as induction of cell death at 32 ug/ml incubated for 24 hrs by calcein AM and propidium iodide dye based fluorescence microscopy. The settings on record: human, hek293, 24 h. The essentials: (§2)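 HEK 293 cells seeded ~10^4 cells/well, treated with compounds for 24 h (16, 32 or 64 µg/mL); 0.1% Triton X positive, untreated negative control. Stained with calcein AM (2 µM) and PI (4.5 µM) 15 min at 37 °C, 5% CO2; imaged by fluorescence microscopy, 20X objective.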

Data set [8] in a line: Toxicity in HEK293 cells assessed as induction of cell death at 64 ug/ml incubated for 24 hrs by calcein AM and propidium iodide dye based fluorescence microscopy. The conditions noted are these: human, hek293, 24 h. The essentials:
as §2

Data set [9] in a line: Toxicity in HEK293 cells assessed as cell density level at 16 ug/ml incubated for 24 hrs by calcein AM and propidium iodide dye based fluorescence microscopy. The conditions noted are these: human, hek293, 24 h. The essentials:
as §2

Data set [10] is described as follows: Induction of membrane hydration changes in Laurdan dye containing DPPG:DPPE (88:12) liposomes assessed as reduction in general polarization at 25 to 100 ug/ml by luminescence spectrometry. Format: physicochemical. A digest of the protocol:
(§3)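 Liposomes of 0.5 mM DPPG:DPPE (88:12) or 0.5 mM DPPC with Laurdan (lipid:dye 100:1), hydrated in PBS pH 7.4, 10 freeze–thaw cycles, sonicated 15 min at 70 °C. Compounds added in PBS (lipid:compound 7.4:1), tested at 25, 50, 100 µg/mL; emission at 440 and 490 nm (ex 350 nm), 37 °C. GP = (I440−I490)/(I440+I490).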

For data set [11], the system named is Staphylococcus aureus. Kind of data set: Induction of membrane depolarization in Staphylococcus aureus at 32 ug/ml after 0 to 20 mins by […] dye based assay. Format: functional. A digest of the protocol: (§4)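 Membrane-potential dye DiSC3(5) taken up by S. aureus or E. coli; depolarization followed as rise in dye fluorescence after adding compounds at 32 µg/mL.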

For data set [12], the system named is Escherichia coli. Kind of data set: Induction of membrane depolarization in Escherichia coli at 32 ug/ml after 0 to 20 mins by […] dye based assay. The format is functional. The essentials:
as §4

Data set [13] concerns Staphylococcus aureus. The data set is described as follows: Induction of membrane permeabilization in Staphylococcus aureus at 32 ug/ml after 0 to 20 mins by propidium iodide dye based assay. Format: functional. A digest of the protocol: (§5)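 Membrane permeabilization of S. aureus or E. coli followed as increase in propidium iodide fluorescence after adding compounds at 32 µg/mL.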

For data set [14], the system named is Escherichia coli. The data set is described as follows: Induction of membrane permeabilization in Escherichia coli at 32 ug/ml after 0 to 20 mins by propidium iodide dye based assay. Format: functional. A digest of the protocol:
as §5

For data set [15], the system named is Staphylococcus aureus. The data set is described as follows: Induction of biofilm disruption in Staphylococcus aureus assessed as reduction in log bacterial burden at 32 ug/ml after 24 hrs by confocal laser-scanning microscopy. Format: functional. A digest of the protocol: (§6)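 Established coverslip biofilms (S. aureus 24 h in nutrient medium + 1% glucose + 1% NaCl; E. coli 72 h in M9 + 0.5% glycerol + 0.02% casamino acid; 37 °C) washed, then exposed to 32 µg/mL for 24 h at 37 °C. Matrix dissolved with trypsin-EDTA, serially diluted, plated on nutrient agar; viability as log10 CFU/mL versus media-only control.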

In data set [16] the test system is Escherichia coli. Kind of data set: Induction of biofilm disruption in Escherichia coli assessed as reduction in log bacterial burden at 32 ug/ml after 72 hrs by confocal laser-scanning microscopy. The settings on record: in the assay text read “after 24 hrs” for “after 72 hrs”. The format is functional. The essentials:
as §6

Data set [17] relates to Staphylococcus aureus. Kind of data set: Induction of biofilm disruption in Staphylococcus aureus assessed as mature biofilm thickness at 32 ug/ml after 24 hrs by SYTO 9 dye based confocal laser-scanning microscopy (reference value: 14 to 18 um). Format: functional. A digest of the protocol:
(§7)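 Biofilms grown on glass coverslips from ~10^5 CFU/mL: S. aureus in nutrient medium + 1% glucose + 1% NaCl, 24 h; E. coli in M9 + 0.5% glycerol + 0.02% casamino acid, 72 h; stationary, 37 °C. After PBS wash, treated 24 h at 37 °C with 32 µg/mL in the same medium; media-only control. Stained with SYTO 9 (5 µM), imaged by confocal microscopy.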

In data set [18] the test system is Escherichia coli. Kind of data set: Induction of biofilm disruption in Escherichia coli assessed as mature biofilm thickness at 32 ug/ml after 24 hrs by SYTO 9 dye based confocal laser-scanning microscopy (reference value: 14 to 18 um). Format: functional. A digest of the protocol:
as §7

Data set [19] deals with Staphylococcus aureus. Kind of data set: Induction of biofilm disruption in Staphylococcus aureus after 24 hrs by confocal laser-scanning microscopy. Format: functional. The essentials: as §7
Data set [20] in a line: Toxicity in topically dosed mouse by OECD425 guidelines based method. The format is organism-based. The settings on record: in vivo, topical or ocular.
The subject of data set [21] is Mus musculus. The data set is described as follows: Toxicity in topically dosed mouse assessed as induction of inflammation at 200 mg/kg by OECD425 guidelines based method. Format: organism-based. The settings on record: in vivo, topical_or_ocular.
Data set [22] deals with Mus musculus. Kind of data set: Toxicity in topically dosed mouse assessed as induction of abnormal skin reaction at 200 mg/kg by OECD425 guidelines based method. The format is organism-based. The conditions noted are these: in vivo, topical_or_ocular.
For data set [23], the system named is Staphylococcus aureus. Kind of data set: Antibacterial activity against Staphylococcus aureus infected in BALB/c mouse model of superficial skin infection and biofilm formation assessed as reduction in bacterial load in skin at 40 mg/kg applied topically once daily for 4 days and measured 18 hrs after last dose. The format is functional. A digest of the protocol: (§8)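 Female BALB/c mice (6–8 weeks, 18–22 g) made neutropenic with cyclophosphamide i.p. (150 mg/kg, then 100 mg/kg 3 days later), anesthetized, backs shaved, wounded and infected with MRSA ATCC 33591. After 24 h biofilm formation, 40 mg/kg applied topically to wound once daily for 4 days (n = 5/group; untreated control). Skin collected 18 h after last dose for CFU/g; portions formalin-fixed for SEM.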

The test system of data set [24] is Staphylococcus aureus. The data set is described as follows: Antibacterial activity against Staphylococcus aureus infected in BALB/c mouse model of superficial skin infection and biofilm formation assessed as reduction in bacterial load in skin at 40 mg/kg applied topically once daily for 4 days and measured 18 hrs after last dose relative to un-treated control. On the set-up: scale not given: the % may be the effect or the level left. The format is functional. A digest of the protocol:
as §8

For data set [25], the system named is Staphylococcus aureus. Kind of data set: Antibacterial activity against Staphylococcus aureus infected in BALB/c mouse model of superficial skin infection and biofilm formation assessed as reduction in bacterial load in skin at 40 mg/kg applied topically once daily for 4 days and measured 18 hrs after last dose by FEI field emission scanning electron microscopy relative to un-treated control. Format: functional, organism-based. The essentials: as §8

A short description of data set [26]: Induction of membrane hydration changes in Laurdan dye containing DPPC liposomes assessed as reduction in general polarization at 25 to 100 ug/ml by luminescence spectrometry. The format is physicochemical. The essentials: as §3
In data set [27] the test system is Mus musculus. Kind of data set: Toxicity in topically dosed mouse assessed as induction of skin darkening at 200 mg/kg after 14 days by OECD425 guidelines based method. The settings on record: in vivo, topical_or_ocular, 336 h. Format: organism-based.
Data set [28] concerns Mus musculus. Kind of data set: Toxicity in topically dosed mouse assessed as induction of less fur appearance at 200 mg/kg after 14 days by OECD425 guidelines based method. The format is organism-based. The conditions noted are these: in vivo, topical_or_ocular, 336 h.

The source made the active and inactive calls.

On to `CCCCCCNC(=O)C[N+](C)(C)CCCCCCCCCCCC[N+](C)(C)CC(=O)NCCCCCC.[Br-].[Br-]`, for which the MIC against Staphylococcus aureus [1] turned out to be 1 µg/mL; against Escherichia coli [2], 2 µg/mL; with Staphylococcus aureus [3], 2 µg/mL. Besides, the HC50 at 1 h in data set [4] came out at 805 µg/mL. For the same compound, the values for the Selectivity Index in [5] and in data set [6] were 805 and 402, respectively. The Activity result is “Non-Toxic” in [7]; “Non-Toxic” in data set [8]; “Non-Toxic” in data set [9]; “Active” in data set [10]; 2 - 3 um with Staphylococcus aureus [17]; 2 - 3 um in the data set with Escherichia coli [18]. Moreover, the Activity result is on record as “Non-Toxic” in the data set on Mus musculus [21], “Non-Toxic” with Mus musculus [22], 5.3 log10CFU/g in the data set on Staphylococcus aureus [23] and above 99.999% with Staphylococcus aureus [24]. Further, the result in the data set on Staphylococcus aureus [11], in the data set on Escherichia coli [12], in the data set with Staphylococcus aureus [13], with Escherichia coli [14] and in the data set with Staphylococcus aureus [25] was Active. Also, the results for the FC with Staphylococcus aureus [15] and with Escherichia coli [16] were 9.2 and 7.1, respectively. The same compound gave an MBEC in the data set with Staphylococcus aureus [19] of 31.2 to 62.5 µg/mL. In addition, the LD50 in data set [20] is above 200 mg/kg.
`CCCCCCCCCCNC(=O)C[N+](C)(C)CCCC[N+](C)(C)CC(=O)NCCCCCCCCCC.[Br-].[Br-]`: the MIC with Staphylococcus aureus [1], with Escherichia coli [2] and in the data set with Staphylococcus aureus [3] was 2 µg/mL each time. For the same compound, the HC50 at 1 h in [4] is 60 µg/mL. For the same compound, the Selectivity Index in data set [5] and in [6] was 30 throughout. Also, the Activity result in data set [7] is “Toxic”; in data set [8] it was “Toxic”; in data set [9] it was “Toxic”; in data set [10] it was “Active”; in [26] it was “Active”; with Mus musculus [27] it was “Toxic”. In the data set with Mus musculus [28], the Activity entry is on record as “Toxic”. Moreover, the result with Staphylococcus aureus [11], in the data set on Escherichia coli [12], with Staphylococcus aureus [13] and in the data set on Escherichia coli [14] was Active. In the data set with Staphylococcus aureus [19], this compound gave an MBEC of 31.2 to 62.5 µg/mL.
